Legend:
[1] = Oleyl alcohol-water partition coefficient, Rm of the compound measured at 0% methanol by reverse-phase thin layer chromatography; format: physicochemical
How it was run: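 Reversed-phase TLC on Kieselguhr G impregnated with oleyl alcohol. Mobile phases were methanol–water with ammonia and KCl, pH* 10.5, ionic strength 0.1 M, methanol 30–55% (w/w). Each compound had 10–12 Rm determinations at each methanol concentration.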

[2] = Octanol-water partition coefficient, log P of the compound; format: physicochemical
[3] = Dissociation constant, pKa of the compound by UV-visible spectrophotometer analysis; format: physicochemical
Albumin [4] = molecular target: T1, Albumin (Bos taurus, UniProt P02769); test: Binding affinity to bovine serum albumin by circular dichroic probe technique; format: ADME; details: cattle, isolated protein
T1 sequence (P02769 whole entry): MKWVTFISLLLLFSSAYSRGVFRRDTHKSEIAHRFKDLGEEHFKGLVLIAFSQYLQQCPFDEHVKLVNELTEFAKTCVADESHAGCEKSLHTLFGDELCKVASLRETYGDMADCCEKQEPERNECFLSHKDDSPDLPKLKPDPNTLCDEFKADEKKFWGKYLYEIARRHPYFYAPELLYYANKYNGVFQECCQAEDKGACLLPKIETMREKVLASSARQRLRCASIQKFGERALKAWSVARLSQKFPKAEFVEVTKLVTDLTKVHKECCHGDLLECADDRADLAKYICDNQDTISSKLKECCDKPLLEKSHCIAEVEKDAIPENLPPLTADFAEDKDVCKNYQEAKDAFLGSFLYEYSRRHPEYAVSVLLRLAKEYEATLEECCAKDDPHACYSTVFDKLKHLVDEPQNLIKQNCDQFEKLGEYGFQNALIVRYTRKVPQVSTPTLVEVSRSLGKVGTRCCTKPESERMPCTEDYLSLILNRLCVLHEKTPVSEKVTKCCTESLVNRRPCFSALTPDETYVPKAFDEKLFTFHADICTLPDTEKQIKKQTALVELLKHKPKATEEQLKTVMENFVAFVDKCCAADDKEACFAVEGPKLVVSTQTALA

Albumin [5] = molecular target: T1, Albumin; test: Binding affinity to bovine serum albumin; format: ADME; details: cattle, isolated protein
Albumin [6] = molecular target: T1, Albumin; test: Binding affinity to bovine serum albumin high affinity site by circular dichroic probe technique; format: ADME; details: cattle, isolated protein
How it was run: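 Displacement of sulfaethidole from its primary BSA site, followed by circular dichroism. Solutions were in 0.054 M sodium phosphate, pH 7.44 (25 °C), isotonic with NaCl. Reagent concentrations were 1.45 × 10−5 and 2.11 × 10−5 M. Spectra were scanned from 420 to 265 nm in 10-mm cells, with ellipticity read at 280–286 nm, corrected for drug effect on BSA. Apparent K came from the Klotz equation (n = 1) and was extrapolated to zero drug concentration.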

Albumin [7] = molecular target: T1, Albumin; test: Binding affinity to bovine serum albumin assessed as intrinsic binding constant; format: ADME; details: cattle, isolated protein

Rm [1]	logP [2]	pKa [3]	logKa (Albumin [4])	Activity (Albumin [6])	SMILES	log K (Albumin [5])	log K (Albumin [7])
3.19	4.63	9.41	4.66		COc1ccc2c(c1)N(CCCN(C)C)c1ccccc1S2 [METHOXYPROMAZINE]	4.11	
				2.1 ×10⁵ L/mol	CCc1nnc(NS(=O)(=O)c2ccc(N)cc2)s1 [SULFAETHIDOLE]		
3.37		8.1	4.78		CCCC(=O)c1ccc2c(c1)N(CCCN1CCN(C)CC1)c1ccccc1S2 [BUTAPERAZINE]		
2.67	3.8	8.1	4.36		CN1CCN(CCCN2c3ccccc3Sc3ccccc32)CC1 [PERAZINE]	4.32	3.33
2.32					CN1CCCCC1CCN1c2ccccc2Sc2ccc([S+](C)[O-])cc21 (stereo not given) [MESORIDAZINE]		
4.12			4.98		CN(C)CCCN1c2ccccc2Sc2ccc(Cl)cc21 [CHLORPROMAZINE]		
4.51			5.15		CSc1ccc2c(c1)N(CCC1CCCCN1C)c1ccccc1S2 (stereo not given) [THIORIDAZINE]		
3.55			4.67		CN1CCN(CCCN2c3ccccc3Sc3ccc(C(F)(F)F)cc32)CC1 [TRIFLUOPERAZINE]		
2.94		9.29	4.46		CN(C)CCCN1c2ccccc2Sc2ccc(C#N)cc21		
2.17		8.5	4.12		N#Cc1ccc2c(c1)N(CCCN1CCC(O)CC1)c1ccccc1S2 [PERICIAZINE]		
3.38			4.59		CN1CCN(CCCN2c3ccccc3Sc3ccc(Cl)cc32)CC1 [PROCHLORPERAZINE]		3.7
2.74	3.92	7.9	4.2		OCCN1CCN(CCCN2c3ccccc3Sc3ccc(Cl)cc32)CC1 [PERPHENAZINE]		
2.49		8	4.21		CC(CN1CCN(CCOCCO)CC1)CN1c2ccccc2Sc2ccccc21 (stereo not given) [DIXYRAZINE]		

SMILES	Rm [1]	logP [2]	pKa [3]	logKa (Albumin [4])	Activity (Albumin [6])	log K (Albumin [5])	log K (Albumin [7])
OCCN1CCN(CCCN2c3ccccc3Sc3ccc(C(F)(F)F)cc32)CC1 [FLUPHENAZINE]	3.03	4.47					
CN(C)CCCN1c2ccccc2Sc2ccc(C(F)(F)F)cc21 [TRIFLUPROMAZINE]	4.24			5.17		4.58	3.99
CN(C)CCCN1c2ccccc2Sc2ccccc21 [PROMAZINE]	3.43	4.68	9.42	4.54		3.95	3.45

Reference: ChEMBL document CHEMBL3272041, “Quantitative correlations between albumin binding constants and chromatographic Rm values of phenothiazine derivatives” (J Med Chem, 1977)
